Common to all, as to experiment: isothermal titration calorimetry
Holding throughout (format): binding
In general terms: Isothermal titration calorimetry measures the heat released or taken up as one component is titrated into another.

In test [1] the target is BsSecA (Bacillus subtilis, UniProt P28366, E208Q). Summed up:
(§1)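 Full-length native-sequence SecA purified by ion-exchange, hydrophobic and gel-filtration chromatography, then dialysed >18 h against TKM (50 mM Tris-HCl pH 8.0, 50 mM KCl, 5 mM MgCl₂) with 3 buffer changes. Mg-ADP dissolved in final dialysate and titrated at 25 °C into 20 μM WT BsSecA, 30 μM E208Q BsSecA or 10 μM WT EcSecA.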

The target in the next test is EcSecA (Escherichia coli, UniProt P10408). Summed up: as §1
The target in test [2] is BsSecA (Bacillus subtilis, UniProt P28366). Summed up: as §1

As a reminder, the Kd is the free concentration of one partner at which half of the binding sites on the other are occupied at equilibrium, for simple one-to-one binding. Low readings indicate a tighter complex, high ones a looser complex. As to `Nc1ncnc2c1ncn2[C@@H]1O[C@H](COP(=O)(O)OP(=O)(O)O)[C@@H](O)[C@H]1O` [Mg-ADP], the Kd on BsSecA [1] stood at 7700 ± 300 nM; at EcSecA, 62 ± 4 nM; on BsSecA [2], 180 ± 10 nM.

The record behind these values is publication PMC4134686 (Journal of the American Chemical Society, 2013).
